Results reported in ChEMBL document CHEMBL1137378, “Antibacterial agent discovery using thymidylate synthase biolibrary screening” (J Med Chem, 2006).
Converted amounts (≈) assume the structure as drawn.

How the values were obtained:
Enterococcus faecalis = assay: Antibacterial activity against Enterococcus faecalis ATCCC29212; assay type: functional
How it was run: (§1)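 Wild-type strain panel (18 Gram-positive and Gram-negative strains). Bacteria grown in Mueller-Hinton broth at 37 °C for 24 h. Exponentially growing cultures diluted in sterile liquid medium to a final inoculum of about 1 × 10⁴ CFU/mL, then exposed to increasing compound concentrations. MIC taken as the lowest concentration with no evident bacterial growth.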

Escherichia coli [1] = assay: Antibacterial activity against Escherichia coli 256; assay type: functional; how it was run: as §1
Escherichia coli [2] = assay: Antibacterial activity against Escherichia coli 292; assay type: functional; how it was run: as §1
Vero [3] = assay: Cytotoxicity against Vero cells measured as percent of cell growth at 25 mg/L relative to control by MTT assay; assay type: functional, Chlorocebus sabaeus
How it was run: (§2)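 VERO cells grown in MEM with 5% heat-inactivated (56 °C, 30 min) FCS, penicillin, streptomycin and L-glutamine. Cultures were watched for 2 days and live cells counted. Cells were then exposed to increasing compound concentrations; wells with cells only served as control. After 24 h, mitochondrial dehydrogenase activity was read by MTT. Trypan blue exclusion was also run.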

Vero [4] = assay: Cytotoxicity against Vero cells measured as percent of cell growth at 12.05 mg/L relative to control by MTT assay; assay type: functional, Chlorocebus sabaeus; how it was run: as §2
Vero [5] = assay: Cytotoxicity against Vero cells measured as percent of cell growth at 6.25 mg/L relative to control by MTT assay; assay type: functional, Chlorocebus sabaeus; how it was run: as §2
Vero [6] = assay: Cytotoxicity against Vero cells measured as percent of cell growth at 3.12 mg/L relative to control by MTT assay; assay type: functional, Chlorocebus sabaeus; how it was run: as §2
Dihydrofolate reductase = biological target: T1, Dihydrofolate reductase (Homo sapiens, UniProt P00374); assay: Inhibition of human dihydrofolate reductase
T1 sequence (P00374 whole entry): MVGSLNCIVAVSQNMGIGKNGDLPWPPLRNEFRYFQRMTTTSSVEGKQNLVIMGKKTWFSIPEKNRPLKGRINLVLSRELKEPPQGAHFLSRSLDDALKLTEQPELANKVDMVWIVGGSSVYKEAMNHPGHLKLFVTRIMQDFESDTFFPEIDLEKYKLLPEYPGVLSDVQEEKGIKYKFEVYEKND
How it was run: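 Purified human DHFR assayed spectrophotometrically at 25 °C by the fall in A340 on DHF reduction. Ki from steady-state kinetics.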

Listeria monocytogenes [7] = assay: Antibacterial activity against Listeria monocytogenes 3; assay type: functional; how it was run: as §1
Listeria monocytogenes [8] = assay: Antibacterial activity against Listeria monocytogenes 4; assay type: functional; how it was run: as §1
Listeria monocytogenes [9] = assay: Antibacterial activity against Listeria monocytogenes 5; assay type: functional; how it was run: as §1
Listeria monocytogenes [10] = assay: Antibacterial activity against Listeria monocytogenes 6; assay type: functional; how it was run: as §1
Listeria monocytogenes [11] = assay: Antibacterial activity against Listeria monocytogenes 7; assay type: functional; how it was run: as §1
Listeria monocytogenes [12] = assay: Antibacterial activity against Listeria monocytogenes 8; assay type: functional; how it was run: as §1
Listeria monocytogenes [13] = assay: Antibacterial activity against Listeria monocytogenes ATCC 4428; assay type: functional; how it was run: as §1
Staphylococcus aureus [14] = assay: Antibacterial activity against Staphylococcus aureus 341; assay type: functional; how it was run: as §1
Staphylococcus aureus [15] = assay: Antibacterial activity against Staphylococcus aureus 343; assay type: functional; how it was run: as §1
Staphylococcus aureus [16] = assay: Antibacterial activity against Staphylococcus aureus K28; assay type: functional; how it was run: as §1
Staphylococcus aureus [17] = assay: Antibacterial activity against Staphylococcus aureus ATCC 29213; assay type: functional; how it was run: as §1
[18] = test system: Staphylococcus haemolyticus; assay: Antibacterial activity against Staphylococcus haemolyticus ATCC 2997; assay type: functional; how it was run: as §1
[19] = test system: Staphylococcus saprophyticus; assay: Antibacterial activity against Staphylococcus saprophyticus ATCC 15305; assay type: functional; how it was run: as §1
Citrobacter = assay: Antibacterial activity against Citrobacter 224; assay type: functional; how it was run: as §1
Streptococcus = assay: Antibacterial activity against Streptococcus 42; assay type: functional; how it was run: as §1
Vero [20] = assay: Cytotoxicity against Vero cells measured as percent of cell growth at 50 mg/L relative to control by MTT assay; assay type: functional, Chlorocebus sabaeus; how it was run: as §2
[21] = test system: Staphylococcus epidermidis; assay: Antibacterial activity against multiresistant Staphylococcus epidermidis 39; assay type: functional
How it was run: (§3)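 Clinical multidrug-resistant isolates from hospitalized patients' blood or urine. Bacteria grown in Mueller-Hinton broth at 37 °C for 24 h. Exponential-phase cultures diluted in sterile liquid medium to a final inoculum of about 1 × 10⁴ CFU/mL, then exposed to increasing compound concentrations. Inhibitor stocks in DMSO. MIC (µg/mL) taken as the lowest concentration with no evident bacterial growth.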

[22] = test system: Staphylococcus epidermidis; assay: Antibacterial activity against multiresistant Staphylococcus epidermidis 42; assay type: functional
[23] = test system: Staphylococcus epidermidis; assay: Antibacterial activity against multiresistant Staphylococcus epidermidis 33; assay type: functional
Vero [24] = assay: Cytotoxicity against Vero cells measured as percent of cell growth at 1.56 mg/L relative to control by MTT assay; assay type: functional, Chlorocebus sabaeus; how it was run: as §2
[25] = test system: Staphylococcus epidermidis; assay: Antibacterial activity against multiresistant Staphylococcus epidermidis 45; assay type: functional; how it was run: as §3
[26] = test system: Staphylococcus epidermidis; assay: Antibacterial activity against multiresistant Staphylococcus epidermidis […]; assay type: functional
[27] = test system: Staphylococcus epidermidis; assay: Antibacterial activity against multiresistant Staphylococcus epidermidis 30; assay type: functional; how it was run: as §3
[28] = test system: Staphylococcus epidermidis; assay: Antibacterial activity against multiresistant Staphylococcus epidermidis 32; assay type: functional; how it was run: as §3
[29] = test system: Staphylococcus epidermidis; assay: Antibacterial activity against multiresistant Staphylococcus epidermidis 50; assay type: functional; how it was run: as §3
[30] = test system: Staphylococcus epidermidis; assay: Antibacterial activity against multiresistant Staphylococcus epidermidis 21; assay type: functional; how it was run: as §3
[31] = test system: Staphylococcus epidermidis; assay: Antibacterial activity against multiresistant Staphylococcus epidermidis 48; assay type: functional; how it was run: as §3
[32] = test system: Staphylococcus epidermidis; assay: Antibacterial activity against multiresistant Staphylococcus epidermidis 36; assay type: functional; how it was run: as §3
Staphylococcus aureus [33] = assay: Antibacterial activity against multiresistant Staphylococcus aureus 27; assay type: functional; how it was run: as §3
Staphylococcus aureus [34] = assay: Antibacterial activity against multiresistant Staphylococcus aureus 15; assay type: functional; how it was run: as §3
Staphylococcus aureus [35] = assay: Antibacterial activity against multiresistant Staphylococcus aureus 17; assay type: functional; how it was run: as §3
[36] = test system: Staphylococcus haemolyticus; assay: Antibacterial activity against multiresistant Staphylococcus haemolyticus 51; assay type: functional; how it was run: as §3
[37] = test system: Staphylococcus haemolyticus; assay: Antibacterial activity against multiresistant Staphylococcus haemolyticus 56; assay type: functional; how it was run: as §3
Enterococcus faecium [38] = assay: Antibacterial activity against multiresistant Enterococcus faecium 52; assay type: functional; how it was run: as §3
Enterococcus faecium [39] = assay: Antibacterial activity against multiresistant Enterococcus faecium 28; assay type: functional; how it was run: as §3
Enterococcus faecium [40] = assay: Antibacterial activity against multiresistant Enterococcus faecium 57; assay type: functional; how it was run: as §3
Enterococcus faecium [41] = assay: Antibacterial activity against multiresistant Enterococcus faecium 6; assay type: functional; how it was run: as §3
Enterococcus gallinarum [42] = assay: Antibacterial activity against multiresistant Enterococcus gallinarum 37; assay type: functional; how it was run: as §3
Enterococcus gallinarum [43] = assay: Antibacterial activity against multiresistant Enterococcus gallinarum 64; assay type: functional; how it was run: as §3
Staphylococcus aureus [44] = assay: Antibacterial activity against multiresistant Staphylococcus aureus 9; assay type: functional; how it was run: as §3

SMILES: O=C1OC(c2ccc(O)c(Cl)c2)(c2ccc(O)c(Cl)c2)c2cccc3cccc1c23
- MIC (Enterococcus faecalis): 10 µg/mL (≈ 22.9 µM)
- MIC (Escherichia coli [1]): > 25 µg/mL
- MIC (Escherichia coli [2]): > 25 µg/mL
- Activity (Vero [3]): 70%
- Activity (Vero [4]): 90%
- Activity (Vero [5]): 90%
- Activity (Vero [6]): 90%
- Ki (Dihydrofolate reductase): 5.2 µM
- MIC (Listeria monocytogenes [7]): 2.5 µg/mL (≈ 5.72 µM)
- MIC (Listeria monocytogenes [8]): 10 µg/mL (≈ 22.9 µM)
- MIC (Listeria monocytogenes [9]): 5 µg/mL (≈ 11.4 µM)
- MIC (Listeria monocytogenes [10]): 10 µg/mL (≈ 22.9 µM)
- MIC (Listeria monocytogenes [11]): 5 µg/mL (≈ 11.4 µM)
- MIC (Listeria monocytogenes [12]): 5 µg/mL (≈ 11.4 µM)
- MIC (Listeria monocytogenes [13]): 5 µg/mL (≈ 11.4 µM)
- MIC (Staphylococcus aureus [14]): 5 µg/mL (≈ 11.4 µM)
- MIC (Staphylococcus aureus [15]): 5 µg/mL (≈ 11.4 µM)
- MIC (Staphylococcus aureus [16]): > 25 µg/mL
- MIC (Staphylococcus aureus [17]): 5 µg/mL (≈ 11.4 µM)
- MIC [18]: 2.5 µg/mL (≈ 5.72 µM)
- MIC [19]: 2.5 µg/mL (≈ 5.72 µM)
- MIC (Citrobacter): > 25 µg/mL
- MIC (Streptococcus): 5 µg/mL (≈ 11.4 µM)
- Activity (Vero [20]): 58%
- MIC [21]: 2.5 µg/mL (≈ 5.72 µM)
- MIC [22]: 5 µg/mL (≈ 11.4 µM)
- MIC [23]: > 65 µg/mL
- Activity (Vero [24]): 90%
- MIC [25]: > 65 µg/mL
- MIC [26]: > 65 µg/mL
- MIC [27]: > 65 µg/mL
- MIC [28]: > 65 µg/mL
- MIC [29]: > 65 µg/mL
- MIC [30]: > 65 µg/mL
- MIC [31]: > 65 µg/mL
- MIC [32]: > 65 µg/mL
- MIC (Staphylococcus aureus [33]): > 65 µg/mL
- MIC (Staphylococcus aureus [34]): > 65 µg/mL
- MIC (Staphylococcus aureus [35]): > 65 µg/mL
- MIC [36]: > 65 µg/mL
- MIC [37]: > 65 µg/mL
- MIC (Enterococcus faecium [38]): > 65 µg/mL
- MIC (Enterococcus faecium [39]): > 75 µg/mL
- MIC (Enterococcus faecium [40]): 10 µg/mL (≈ 22.9 µM)
- MIC (Enterococcus faecium [41]): 10 µg/mL (≈ 22.9 µM)
- MIC (Enterococcus gallinarum [42]): 10 µg/mL (≈ 22.9 µM)
- MIC (Enterococcus gallinarum [43]): 2.5 µg/mL (≈ 5.72 µM)
- MIC (Staphylococcus aureus [44]): > 65 µg/mL
